# From ChEMBL document CHEMBL1122273, “5-sulfamoylorthanilic acids, a sulfonamide series with salidiuretic activity” (J Med Chem, 1983)
# Where “and” joins values, the source holds several entries; their conditions need not be identical. Equal values may be shown once. Calls of active or inactive are those of the source. No cut-off for these calls is given here.
# Assays:
# Canis familiaris [1] = test: Diuretic activity in the dog (2 animals/dose) at (dose 1.56 mg/Kg), when administered perorally; format: functional, Canis lupus familiaris, Urine
# Method in brief: (§1)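 Trained male beagles, fasted 24 h with tap water ad libitum. Bladder emptied by catheter, then 20 mL/kg tap water by stomach tube, with 4 mL/kg water at each hourly catheterization up to 8 h. The first 2 h of urine served as control. Oral dosing came after the second catheterization, and 1–6 h urine was pooled. Na⁺ and K⁺ were measured by flame photometry, Cl⁻ argentometrically, in mequiv/kg.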
# Canis familiaris [2] = test: Diuretic activity in the dog (2 animals/dose) at (dose 12.5 mg/Kg), when administered perorally; format: functional, Canis lupus familiaris, Urine; method in brief: as §1
# Canis familiaris [3] = test: Saluretic activity in the dog measured as concentration of K+ in urinary excretion (2 animals/dose) at (dose mg/Kg, po); format: functional, Canis lupus familiaris, Urine
# Method in brief: (§2)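 Male beagles trained to rest on a table and to accept stomach tube and catheter. Food withdrawn 24 h before, tap water ad libitum. Bladder emptied by catheter, then 20 mL/kg tap water by stomach tube. Catheterized hourly up to 8 h with 4 mL/kg water orally each time; first 2 h urine served as control. Oral dosing after second catheterization. Pooled 1–6 h urine; Na⁺/K⁺ by flame photometry, Cl⁻ argentometrically.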
# Canis familiaris [4] = test: It is the ratio, measured as saluretic activity in the dog as concentration of Cl- in urinary excretion (dose mg/Kg, po) to that of (Na++K+); format: functional, Canis lupus familiaris, Urine; method in brief: as §1
# Canis familiaris [5] = test: It is the ratio, measured as saluretic activity in the dog as concentration of Na+ in urinary excretion (dose mg/Kg, po) to that of K; format: functional, Canis lupus familiaris, Urine; method in brief: as §1
# Rattus norvegicus [6] = species on record: Rattus norvegicus; test: Diuretic activity in the rats, determined by a modified Lipschitz test; format: functional, Urine
# Method in brief: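 Modified Lipschitz test: rats deprived of water 24 h, grouped in threes of similar weight in diuresis funnels. Oral dose of 50 mg/kg, suspended in 2% starch solution, by stomach tube.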
# Rattus norvegicus [7] = species on record: Rattus norvegicus; test: Saluretic activity in the rat measured as concentration of chloride in urine; format: functional
# Method in brief: (§3)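 Rats deprived of food 24 h, water ad libitum, dosed 50 mg/kg by stomach tube as suspension in 2% starch, no extra water load. Groups of three in diuresis funnels; urine over first 5 h collected. Na⁺ and K⁺ by flame photometry, Cl⁻ argentometrically; expressed as mequiv/kg.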
# Rattus norvegicus [8] = species on record: Rattus norvegicus; test: Saluretic activity in the rat measured as concentration of K+ in urine; format: functional; method in brief: as §3
# Rattus norvegicus [9] = species on record: Rattus norvegicus; test: Saluretic activity in the rat measured as concentration of Na+ in urine; format: functional; method in brief: as §3
# Canis familiaris [10] = test: Saluretic activity in the dog measured as concentration of Na+ in urinary excretion (2 animals/dose) at (dose 1.56 mg/Kg, perorally); format: functional, Canis lupus familiaris, Urine; method in brief: as §2
# Canis familiaris [11] = test: Saluretic activity in the dog measured as concentration of Na+ in urinary excretion (2 animals/dose) at (dose 6.25 mg/Kg, perorally); format: functional, Canis lupus familiaris, Urine; method in brief: as §2
# Canis familiaris [12] = test: Diuretic activity in the dog (2 animals/dose) at (dose 0.4 mg/Kg), when administered perorally; format: functional, Canis lupus familiaris, Urine; method in brief: as §1
# Canis familiaris [13] = test: Diuretic activity in the dog (2 animals/dose) at (dose 6.25 mg/Kg), when administered perorally; format: functional, Canis lupus familiaris, Urine; method in brief: as §1
# Canis familiaris [14] = test: Saluretic activity in the dog measured as concentration of K+ in urinary excretion (2 animals/dose) at (dose 0.4 mg/Kg, perorally); format: functional, Canis lupus familiaris, Urine
# Method in brief: (§4)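 Male beagles trained to the procedures, food withdrawn 24 h before, tap water ad libitum. Bladder emptied by catheter, then 20 mL/kg tap water by stomach tube, plus 4 mL/kg orally at each hourly catheterization up to 8 h. The first 2 h of urine served as control. Compound given orally after the second catheterization. Urine from 1–6 h post-dose pooled; Na⁺ and K⁺ by flame photometry, Cl⁻ argentometrically, in mequiv/kg.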
# Canis familiaris [15] = test: Saluretic activity in the dog measured as concentration of K+ in urinary excretion (2 animals/dose) at (dose 1.56 mg/Kg, perorally); format: functional, Canis lupus familiaris, Urine; method in brief: as §4
# Canis familiaris [16] = test: Saluretic activity in the dog measured as concentration of Na+ in urinary excretion (2 animals/dose) at (dose 0.4 mg/Kg, perorally); format: functional, Canis lupus familiaris, Urine; method in brief: as §2
# Canis familiaris [17] = test: Saluretic activity in the dog measured as concentration of K+ in urinary excretion (2 animals/dose) at (dose 6.25 mg/Kg, perorally); format: functional, Canis lupus familiaris, Urine; method in brief: as §2
# Canis familiaris [18] = test: Saluretic activity in the dog measured as concentration of Cl - in urinary excretion (2 animals/dose) at (1.56 mg/Kg, perorally); format: functional, Canis lupus familiaris, Urine; method in brief: as §4
# Canis familiaris [19] = test: Saluretic activity in the dog measured as concentration of Cl - in urinary excretion (2 animals/dose) at (dose 6.25 mg/Kg, perorally); format: functional, Canis lupus familiaris, Urine; method in brief: as §4
# Canis familiaris [20] = test: Saluretic activity in the dog measured as concentration of Cl - in urinary excretion (2 animals/dose) at (dose 0.4 mg/Kg, perorally); format: functional, Canis lupus familiaris, Urine; method in brief: as §4
# [21] = It is the ratio, measured as saluretic activity in the dog as concentration of Cl- in urinary excretion (dose 0.4 mg/kg perorally) to that of (Na+)+(K+); format: functional, Urine; conditions: route oral; method in brief: as §1
# [22] = It is the ratio, measured as saluretic activity in the dog as concentration of Na+ in urinary excretion (dose 1.56 mg/Kg, perorally) to that of K; format: functional, Urine; method in brief: as §1
# [23] = It is the ratio, measured as saluretic activity in the dog as concentration of Na+ in urinary excretion (dose 6.25 mg/Kg, perorally) to that of K; format: functional, Urine; method in brief: as §1
# [24] = It is the ratio, measured as saluretic activity in the dog as concentration of Cl- in urinary excretion (dose 6.25 mg/Kg, perorally) to that of (Na+)+(K+); format: functional, Urine; method in brief: as §1
# [25] = It is the ratio, measured as saluretic activity in the dog as concentration of Na+ in urinary excretion (dose 0.4 mg/Kg, perorally) to that of K; format: functional, Urine; method in brief: as §1
# [26] = It is the ratio, measured as saluretic activity in the dog as concentration of Cl- in urinary excretion ( perorally) to that (Na++K+)
# Canis familiaris [27] = test: Saluretic activity in the dog measured as concentration of Na+ in urinary excretion (2 animals/dose) at (dose 0.1 mg/Kg, po); format: functional, Canis lupus familiaris, Urine; method in brief: as §2
# Canis familiaris [28] = test: Saluretic activity in the dog measured as concentration of Na+ in urinary excretion (2 animals/dose) at (dose 1.56 mg/Kg, po); format: functional, Canis lupus familiaris, Urine; method in brief: as §2
# Canis familiaris [29] = test: Salidiuretic activity on the basis of the 1.56 mg/Kg po dog assay; compound was highly active; format: functional, organism-based; conditions: Canis lupus familiaris; Urine
# Canis familiaris [30] = test: Diuretic activity in the dog (2 animals/dose) at (dose 0.1 mg/Kg), when administered perorally; format: functional, Canis lupus familiaris, Urine; method in brief: as §1
# Canis familiaris [31] = test: Saluretic activity in the dog measured as concentration of K+ in urinary excretion (2 animals/dose) at (dose 1.56 mg/Kg, po); format: functional, Canis lupus familiaris, Urine; method in brief: as §2
# Canis familiaris [32] = test: Saluretic activity in the dog measured as concentration of K+ in urinary excretion (2 animals/dose) at (dose 0.1 mg/Kg, po); format: functional, Canis lupus familiaris, Urine; method in brief: as §4
# Canis familiaris [33] = test: Saluretic activity in the dog measured as concentration of Cl - in urinary excretion (2 animals/dose) at (dose 1.56 mg/Kg, po); format: functional, Canis lupus familiaris, Urine; method in brief: as §4
# Canis familiaris [34] = test: Saluretic activity in the dog measured as concentration of Cl - in urinary excretion (2 animals/dose) at (dose 0.1 mg/Kg, po); format: functional, Canis lupus familiaris, Urine; method in brief: as §4
# Rattus norvegicus [35] = test: Salidiuretic activity on the basis of the 50 mg/kg po rat assay; compound was highly active; format: functional, organism-based; parameters: dose 50 mg/kg; conditions: Urine
# [36] = It is the ratio, measured as saluretic activity in the dog as concentration of Cl- in urinary excretion (dose 0.1 mg/Kg, po) to that of (Na+)+(K+); format: functional, Urine; method in brief: as §1
# [37] = It is the ratio, measured as saluretic activity in the dog as concentration of Na+ in urinary excretion (dose 1.56 mg/Kg, po) to that of K; format: functional, Urine; method in brief: as §1
# [38] = It is the ratio, measured as saluretic activity in the dog as concentration of Cl- in urinary excretion (dose 1.56 mg/Kg, po) to that of (Na+)+(K+); format: functional, Urine; method in brief: as §1
# [39] = It is the ratio, measured as saluretic activity in the dog as concentration of Na+ in urinary excretion (dose 0.1 mg/Kg, po) to that of K; format: functional, Urine; method in brief: as §1
compound,measurement,setting,value
NS(=O)(=O)c1cc(S(=O)(=O)[O-])c(NCc2ccco2)cc1Nc1ccccc1.[Na+],Diuretic activity,Canis familiaris [1],32.3 ml kg-1 6hr-1
same,Diuretic activity,Canis familiaris [2],49.4 ml kg-1 6hr-1
same,Saluretic activity,Canis familiaris [3],0.18 m equiv 6hr-1 kg-1 and 0.45 m equiv 6hr-1 kg-1
same,Saluretic activity,Canis familiaris [4],1 and 1.1
same,Saluretic activity,Canis familiaris [5],2.1 and 5
same,Diuretic activity,Rattus norvegicus [6],0.6 mL/kg
same,Saluretic activity,Rattus norvegicus [7],1.1 m equiv 5hr-1 kg-1
same,Saluretic activity,Rattus norvegicus [8],0.7 m equiv 5hr-1 kg-1
same,Saluretic activity,Rattus norvegicus [9],0.6 m equiv 5hr-1 kg-1
NS(=O)(=O)c1cc(S(=O)(=O)[O-])c(NCc2ccco2)cc1Cl.[Na+],Saluretic activity,Canis familiaris [10],2.61 m equiv 6hr-1 kg-1
same,Saluretic activity,Canis familiaris [11],4.36 m equiv 6hr-1 kg-1
same,Diuretic activity,Canis familiaris [12],37 ml kg-1 6hr-1
same,Diuretic activity,Canis familiaris [1],42.4 ml kg-1 6hr-1
same,Diuretic activity,Canis familiaris [13],66.5 ml kg-1 6hr-1
same,Saluretic activity,Canis familiaris [14],0.19 m equiv 6hr-1 kg-1
same,Saluretic activity,Canis familiaris [15],0.53 m equiv 6hr-1 kg-1
same,Saluretic activity,Canis familiaris [16],0.45 m equiv 6hr-1 kg-1
same,Saldiuretic activity,Canis familiaris [17],0.78 m equiv 6hr-1 kg-1
same,Concentration of Cl-,Canis familiaris [18],3.24 m equiv 6hr-1 kg-1
same,Saldiuretic activity,Canis familiaris [19],4.74 m equiv 6hr-1 kg-1
same,Saluretic activity,Canis familiaris [20],0.69 m equiv 6hr-1 kg-1
same,Diuretic activity,Rattus norvegicus [6],2.8 mL/kg
same,Saluretic activity,Rattus norvegicus [7],8.3 m equiv 5hr-1 kg-1
same,Saluretic activity,Rattus norvegicus [8],2.3 m equiv 5hr-1 kg-1
same,Ratio,[21],1.1
same,Ratio,[22],4.9
same,Ratio,[23],5.6
same,Ratio,[24],0.9
same,Ratio,[25],2.3
same,Saluretic activity,Rattus norvegicus [9],7.1 m equiv 5hr-1 kg-1
same,Ratio,[26],1
NS(=O)(=O)c1cc(S(=O)(=O)[O-])c(NCc2cccs2)cc1S(=O)(=O)C1CCCCC1.[Na+],Saluretic activity,Canis familiaris [27],3.18 m equiv 6hr-1 kg-1
same,Saluretic activity,Canis familiaris [28],5.4 m equiv 6hr-1 kg-1
same,Saldiuretic activity,Canis familiaris [29],Active
same,Diuretic activity,Canis familiaris [30],47.4 ml kg-1 6hr-1
same,Diuretic activity,Canis familiaris [1],66.7 ml kg-1 6hr-1
same,Saluretic activity,Canis familiaris [31],1.05 m equiv 6hr-1 kg-1
same,Saldiuretic activity,Canis familiaris [32],0.41 m equiv 6hr-1 kg-1
same,Saldiuretic activity,Canis familiaris [33],6.39 m equiv 6hr-1 kg-1
same,Saldiuretic activity,Canis familiaris [34],3.54 m equiv 6hr-1 kg-1
same,Diuretic activity,Rattus norvegicus [6],4 mL/kg
same,Saluretic activity,Rattus norvegicus [7],8.7 m equiv 5hr-1 kg-1
same,Saluretic activity,Rattus norvegicus [8],2.2 m equiv 5hr-1 kg-1
same,Saldiuretic activity,Rattus norvegicus [35],Active
same,Ratio,[36],1
same,Ratio,[37],5.1
same,Ratio,[38],1
same,Ratio,[39],7.7
same,Saluretic activity,Rattus norvegicus [9],7.3 m equiv 5hr-1 kg-1
